Source: ChEMBL document CHEMBL3124861, “Application of ProTide technology to gemcitabine: a successful approach to overcome the key cancer resistance mechanisms leads to a new agent (NUC-1031) in clinical development” (J Med Chem, 2014)

Key:
Type in all cases: functional, cell-based
CCRF-CEM = experiment: Cytostatic activity against human CEM cells after 72 hrs by coulter counter analysis
In short: (§1)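 Tumor cell proliferation assay with murine leukemia and human T-lymphoblast cells. IC50 is the concentration that inhibits proliferation by 50%. Values are means of at least two independent experiments.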

L1210 = experiment: Cytostatic activity against mouse L1210 cells after 48 hrs by coulter counter analysis; settings: L1210, 48 h; in short: as §1
MIA PaCa-2 = experiment: Cytostatic activity against human MIAPaCa2 cells after 72 hrs by MTS assay; settings: MIA PaCa-2, 72 h
In short: (§2)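 Pancreatic carcinoma cell proliferation assay. IC50 is the concentration that inhibits tumor cell proliferation by 50%. Values are means of at least two independent experiments.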

BXPC-3 = experiment: Cytostatic activity against human BxPC3 cells after 72 hrs by MTS assay; settings: BXPC-3, 72 h; in short: as §2

CC(C)OC(=O)[C@H](C)NP(=O)(OC[C@H]1O[C@@H](n2ccc(N)nc2=O)C(F)(F)[C@@H]1O)Oc1ccccc1 (stereo partly specified)
IC50 (CCRF-CEM): > 5000 nM
IC50 (L1210): > 5000 nM
IC50 (MIA PaCa-2): > 5000 nM
IC50 (BXPC-3): > 5000 nM

CCCCCOC(=O)[C@H](C)NP(=O)(OC[C@H]1O[C@@H](n2ccc(N)nc2=O)C(F)(F)[C@@H]1O)Oc1ccccc1 (stereo partly specified)
IC50 (CCRF-CEM): 80 nM
IC50 (L1210): 24 nM

CCCCCCOC(=O)[C@H](C)NP(=O)(OC[C@H]1O[C@@H](n2ccc(N)nc2=O)C(F)(F)[C@@H]1O)Oc1ccccc1 (stereo partly specified)
IC50 (CCRF-CEM): 81 nM
IC50 (L1210): 16 nM

C[C@H](NP(=O)(OC[C@H]1O[C@@H](n2ccc(N)nc2=O)C(F)(F)[C@@H]1O)Oc1ccccc1)C(=O)OCC(C)(C)C (stereo partly specified)
IC50 (CCRF-CEM): 440 nM
IC50 (L1210): 390 nM
IC50 (MIA PaCa-2): 1410 nM
IC50 (BXPC-3): 360 nM

C[C@H](NP(=O)(OC[C@H]1O[C@@H](n2ccc(N)nc2=O)C(F)(F)[C@@H]1O)Oc1ccccc1)C(=O)OC1CCCCC1 (stereo partly specified)
IC50 (CCRF-CEM): 420 nM
IC50 (L1210): 600 nM

CCCCCOC(=O)C(C)(C)NP(=O)(OC[C@H]1O[C@@H](n2ccc(N)nc2=O)C(F)(F)[C@@H]1O)Oc1cccc2ccccc12 (stereo partly specified)
IC50 (CCRF-CEM): 130 nM
IC50 (L1210): 160 nM
